For orientation: pIC50 means the negative decadic logarithm of the IC50, by convention in mol/L.

pIC50: −log10 of the molar value. Calls of active or inactive are those of the source. No cut-off for these calls is given here.

Series [1] deals with NACHT, LRR and PYD domains-containing protein 3 (Mus musculus, UniProt Q8R4B8). Put plainly: Inhibition of NLRP3 inflammasome activation in LPS treated mouse J774.A1 cells assessed as inhibition of ATP-stimulated IL-1beta secretion pre-incubated for 30 mins followed by ATP addition measured after 30 mins by ELISA. It is filed as cell-based. Conditions: for pIC50: read-out: IC50; for IC50: j774.a1. An outline of the steps: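 Murine J774A.1 macrophages seeded at 1×10^5 cells/well overnight, then primed with E. coli O111:B4 LPS (final 1 µg/mL) for 4.5 h. Compounds added for 30 min, then ATP (5 mM) for 30 min to activate NLRP3. IL-1β released into the supernatant quantified by mouse IL-1β ELISA.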
In general terms: ELISA stands for enzyme-linked immunosorbent assay.

Series [2] concerns the target T1, Interferon-inducible protein AIM2 (Mus musculus) (UniProt Q91VJ1).
T1 sequence (whole entry): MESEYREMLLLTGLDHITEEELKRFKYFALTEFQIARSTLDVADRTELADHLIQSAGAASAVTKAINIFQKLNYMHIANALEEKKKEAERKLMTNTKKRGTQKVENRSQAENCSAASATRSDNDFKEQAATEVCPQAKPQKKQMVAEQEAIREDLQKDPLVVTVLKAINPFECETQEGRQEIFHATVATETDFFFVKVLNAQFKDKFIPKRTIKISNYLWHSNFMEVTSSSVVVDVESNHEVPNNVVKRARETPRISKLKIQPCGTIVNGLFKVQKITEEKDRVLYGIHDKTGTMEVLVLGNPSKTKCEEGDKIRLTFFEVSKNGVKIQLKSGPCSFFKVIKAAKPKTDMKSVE
As to the kind of experiment: Inhibition of AIM2 inflammasome activation in LPS treated mouse J774.A1 cells assessed as inhibition of IL-1beta secretion at 3 uM pre-incubated for 1 hr followed by Poly (dA:dT) stimulation for 4 hrs by ELISA. The conditions noted are these: time 5.0 hrs. The format is cell-based. The method, boiled down: (§1)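 J774A.1 cells at 1×10^5/well, plated overnight. Co-treated with LPS (1 µg/mL) and compound for 1 h. AIM2 triggered by poly(dA:dT) (4 µg/mL) transfected with Lipofectamine 2000 for 4 h. NLRC4 triggered by flagellin (1 µg/mL) delivered with a transfection kit for 6 h. Supernatant IL-1β read by mouse ELISA.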

Series [3] has as its target NLR family CARD domain-containing protein 4 (Mus musculus) (UniProt Q3UP24). As to the kind of experiment: Inhibition of NLRC4 inflammasome activation in LPS treated mouse J774.A1 cells assessed as inhibition of IL-1beta secretion at 3 uM pre-incubated for 1 hr followed by flagellin stimulation for 6 hrs by ELISA. The format is cell-based. Conditions: time 7.0 hrs. The method, boiled down:
as §1

Series [4] has the same target. As to the kind of experiment: Inhibition of NLRC4 inflammasome activation in LPS treated mouse J774.A1 cells assessed as inhibition of IL-1beta secretion at 10 uM pre-incubated for 1 hr followed by flagellin stimulation for 6 hrs by ELISA. It is filed as cell-based. The conditions noted are these: time 7.0 hrs. An outline of the steps: as §1
Series [5] has as its target T1, Interferon-inducible protein AIM2 (Mus musculus). Put plainly: Inhibition of AIM2 inflammasome activation in LPS treated mouse J774.A1 cells assessed as inhibition of IL-1beta secretion at 10 uM pre-incubated for 1 hr followed by Poly (dA:dT) stimulation for 4 hrs by ELISA. The conditions noted are these: time 5.0 hrs. It is filed as cell-based. An outline of the steps:
as §1

Series [6] concerns the target NACHT, LRR and PYD domains-containing protein 3 (Mus musculus) (UniProt Q8R4B8). Put plainly: Inhibition of NLRP3 inflammasome activation in LPS treated mouse J774.A1 cells assessed as inhibition of TNF-alpha secretion at <=3 uM followed by LPS addition measured after 4.5 hrs by ELISA. It is filed as cell-based.
Series [7] has the same target. Put plainly: Binding affinity to NLRP3 in wild type C57BL/6 mouse brain incubated for 20 mins in presence of compound MCC950 by autoradiography. It is filed as tissue-based. The conditions noted are these: tested as the 11C-labelled form. The method, boiled down:
(§2)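 Frozen mouse brain sections preincubated in 50 mM Tris-HCl pH 7.4 for 30 min at ambient temperature, then incubated 20 min at ambient temperature with [11C]8 (5 mCi/L, ~1 nM). For blocking, unlabeled ligand (10 μM) added to the incubation solution beforehand (n = 4). Sections washed in Tris-HCl (3 × 5 min), dried, exposed to imaging plates 120 min; ROI signal given as DLU/mm2.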

For series [8] the target is unchanged. As to the kind of experiment: Binding affinity to NLRP3 in wild type C57BL/6 mouse brain incubated for 20 mins in presence of compound 8 by autoradiography. The format is tissue-based. The conditions noted are these: tested as the 11C-labelled form. The method, boiled down: as §2
Series [9] has the same target. Put plainly: Binding affinity to NLRP3 in C57BL/6 mouse brain expressing nIrp3-/- incubated for 20 mins by autoradiography. The format is tissue-based. Conditions: tested as the 11C-labelled form. An outline of the steps: as §2
Series [10] has the same target. Put plainly: Binding affinity to NLRP3 in wild type C57BL/6 mouse brain incubated for 20 mins by autoradiography. It is filed as tissue-based. The conditions noted are these: tested as the 11C-labelled form. The method, boiled down:
as §2

Series [11] has the same target. As to the kind of experiment: Inhibition of NLRP3 inflammasome activation in LPS treated mouse J774.A1 cells assessed as inhibition of ATP-stimulated IL-1beta secretion at 0.1 to 1 uM pre-incubated for 30 mins followed by ATP addition measured after 30 mins by ELISA. It is filed as cell-based. The conditions noted are these: dose 0.1-1 µM, time 60.0 min. An outline of the steps:
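J774A.1 cells plated at 1 × 10^5 cells/well overnight, primed with E. coli 0111:B4 LPS (final 1 μg/mL) for 4.5 h. Compound added for 30 min, then ATP (5 mM) for 30 min to activate NLRP3. IL-1β in supernatant measured by mouse IL-1β ELISA.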

Series [12] shares this target. As to the kind of experiment: Inhibition of NLRP3 inflammasome activation in LPS treated mouse J774.A1 cells assessed as inhibition of nigericin-stimulated IL-1beta secretion at 0.1 to 1 uM pre-incubated for 30 mins followed by nigericin addition measured after 30 mins by ELISA. It is filed as cell-based. Conditions: dose 0.1-1 µM, time 60.0 min.
The target is the same in series [13]. Put plainly: Inhibition of NLRP3 inflammasome activation in LPS treated mouse J774.A1 cells assessed as inhibition of TNF-alpha secretion at 0.1 to 10 uM followed by LPS addition measured after 4.5 hrs by ELISA. It is filed as cell-based. The conditions noted are these: dose 0.1-10 µM.
Series [14] in a line: Drug uptake in monkey putamen at iv administration by PET/MR imaging analysis. The format is ADME, organism-based, Macaca mulatta. Conditions: rhesus monkey, in vivo. The method, boiled down:
(§3)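 Single rhesus macaque (n=1). Radiotracer 5.20 mCi given i.v. through an antecubital catheter. Dynamic PET/MR acquired on a 3T scanner with a BrainPET insert, 3D-OSEM reconstruction, registration to the INIA19/NeuroMaps atlas. Regional activity expressed as SUV, with an arterial line for plasma metabolite analysis.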

The nature of series [15]: Drug uptake in monkey cerebellum at iv administration by PET/MR imaging analysis. The format is ADME, organism-based, Macaca mulatta. The conditions noted are these: rhesus monkey, in vivo. An outline of the steps: as §3
A short description of series [16]: Drug uptake in monkey hippocampus at iv administration by PET/MR imaging analysis. The format is ADME, organism-based, Macaca mulatta. Conditions: rhesus monkey, in vivo. An outline of the steps: as §3
The nature of series [17]: Drug uptake in monkey insula at iv administration by PET/MR imaging analysis. The format is ADME, organism-based, Macaca mulatta. Conditions: rhesus monkey, in vivo. An outline of the steps: as §3
Series [18] is described as follows: Drug uptake in monkey brain assessed as standardized uptake value at iv administration by PET/MR imaging analysis. It is filed as ADME, organism-based, Macaca mulatta. Conditions: rhesus monkey, in vivo. An outline of the steps:
as §3

Series [19] is described as follows: Drug uptake in monkey thalamus at iv administration by PET/MR imaging analysis. Conditions: rhesus monkey, in vivo. It is filed as ADME, organism-based, Macaca mulatta. The method, boiled down: as §3

Sequence of NLR family CARD domain-containing protein 4 (Mus musculus) (Q3UP24 whole entry, the tested form may be a part): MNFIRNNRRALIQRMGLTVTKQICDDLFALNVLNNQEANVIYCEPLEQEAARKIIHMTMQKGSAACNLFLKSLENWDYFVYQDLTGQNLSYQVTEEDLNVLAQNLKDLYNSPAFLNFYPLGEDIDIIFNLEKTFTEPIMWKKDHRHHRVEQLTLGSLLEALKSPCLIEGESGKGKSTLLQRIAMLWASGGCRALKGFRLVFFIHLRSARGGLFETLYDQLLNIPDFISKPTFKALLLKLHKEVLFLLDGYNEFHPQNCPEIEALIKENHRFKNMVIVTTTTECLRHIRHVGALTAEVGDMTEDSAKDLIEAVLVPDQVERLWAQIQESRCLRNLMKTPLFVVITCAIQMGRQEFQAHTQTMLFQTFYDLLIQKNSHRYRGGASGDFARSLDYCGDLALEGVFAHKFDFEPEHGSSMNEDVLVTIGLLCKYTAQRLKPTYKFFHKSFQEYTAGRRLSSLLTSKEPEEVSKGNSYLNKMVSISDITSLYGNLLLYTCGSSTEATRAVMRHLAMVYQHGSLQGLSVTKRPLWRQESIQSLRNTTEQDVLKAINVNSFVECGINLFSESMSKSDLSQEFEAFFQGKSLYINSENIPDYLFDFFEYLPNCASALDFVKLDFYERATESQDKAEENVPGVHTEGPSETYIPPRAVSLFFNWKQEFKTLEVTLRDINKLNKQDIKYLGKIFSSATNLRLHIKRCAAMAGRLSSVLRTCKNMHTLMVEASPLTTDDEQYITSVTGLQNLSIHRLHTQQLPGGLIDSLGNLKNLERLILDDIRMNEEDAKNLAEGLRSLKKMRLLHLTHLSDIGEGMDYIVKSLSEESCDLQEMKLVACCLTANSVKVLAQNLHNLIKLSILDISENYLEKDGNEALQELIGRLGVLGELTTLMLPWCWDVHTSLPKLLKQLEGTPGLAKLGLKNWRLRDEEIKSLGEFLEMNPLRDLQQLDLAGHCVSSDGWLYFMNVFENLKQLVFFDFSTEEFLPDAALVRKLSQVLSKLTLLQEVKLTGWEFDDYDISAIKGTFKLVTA
Sequence of NACHT, LRR and PYD domains-containing protein 3 (Q8R4B8 whole entry, the tested form may be a part): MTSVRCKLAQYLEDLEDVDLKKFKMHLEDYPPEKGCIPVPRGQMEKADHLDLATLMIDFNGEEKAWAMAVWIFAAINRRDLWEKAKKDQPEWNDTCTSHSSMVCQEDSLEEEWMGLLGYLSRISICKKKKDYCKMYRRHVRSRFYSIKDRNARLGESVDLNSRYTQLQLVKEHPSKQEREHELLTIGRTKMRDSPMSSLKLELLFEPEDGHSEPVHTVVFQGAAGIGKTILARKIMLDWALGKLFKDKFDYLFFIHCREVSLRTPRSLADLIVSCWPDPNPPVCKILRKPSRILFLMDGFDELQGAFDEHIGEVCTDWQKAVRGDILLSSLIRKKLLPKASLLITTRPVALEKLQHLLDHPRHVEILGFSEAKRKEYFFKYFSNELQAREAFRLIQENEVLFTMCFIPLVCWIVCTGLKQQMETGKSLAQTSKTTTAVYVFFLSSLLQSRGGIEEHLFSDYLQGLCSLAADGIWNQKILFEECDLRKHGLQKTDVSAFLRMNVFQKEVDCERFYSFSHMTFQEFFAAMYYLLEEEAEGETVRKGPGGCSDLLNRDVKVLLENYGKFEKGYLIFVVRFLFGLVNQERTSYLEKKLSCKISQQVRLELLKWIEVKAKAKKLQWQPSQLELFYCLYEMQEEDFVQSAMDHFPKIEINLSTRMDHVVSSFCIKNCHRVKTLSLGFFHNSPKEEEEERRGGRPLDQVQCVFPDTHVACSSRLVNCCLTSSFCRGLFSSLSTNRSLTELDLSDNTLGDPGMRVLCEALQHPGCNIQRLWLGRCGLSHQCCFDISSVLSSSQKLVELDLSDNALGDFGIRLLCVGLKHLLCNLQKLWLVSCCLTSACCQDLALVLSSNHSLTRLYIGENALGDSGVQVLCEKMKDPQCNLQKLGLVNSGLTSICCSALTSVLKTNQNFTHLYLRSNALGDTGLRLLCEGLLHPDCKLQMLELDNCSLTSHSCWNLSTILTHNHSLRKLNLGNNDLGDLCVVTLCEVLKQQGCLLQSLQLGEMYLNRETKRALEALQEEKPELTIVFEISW
Sequence of NACHT, LRR and PYD domains-containing protein 3 (Mus musculus) (Q8R4B8 whole entry, the tested form may be a part): as above

On to `CNC(=O)c1ccc(-c2cn(Cc3cc(Cl)ccc3OC)nn2)cc1`, for which the pIC50 in [1] is 5.38. Same read-out and setting: next, `COc1ccc(Cl)cc1Cn1cc(-c2ccc(C(=O)O)cc2)nn1`: 4.85.

On to `CCCOc1ccc(Cl)cc1Cn1cc(-c2ccccc2)nn1`, for which the inhibition result in series [2], in [3], in series [4] and in series [5] was “Active” throughout. Besides, in series [6], the inhibition entry was “inactive”. `COC(=O)c1ccc(-c2cn(Cc3cc(F)cc(F)c3OC)nn2)cc1`: the IC50 result in series [1] is “Not Active”. On to `CCCOc1ccc(Cl)cc1Cn1cc(-c2ccc(C)cc2)nn1`, for which the negative logarithm of the IC50 (pIC50) in series [1] was 5.08.

As for `CCCOc1ccc(Cl)cc1Cn1cc(-c2ccc(C(=O)OC)cc2)nn1`, the pIC50 in [1] was 5.92. On the same count and under the same terms, to `COC(=O)c1ccc(-c2cn(Cc3cc(Cl)ccc3OC)nn2)c(F)c1` belongs 5.79; to `CCCOc1ccc(Cl)cc1Cn1cc(-c2ccc(C(=O)O)cc2)nn1`, 4.92; to `COC(=O)c1ccc(-c2cn(Cc3cc(F)ccc3OC)nn2)cc1`, 5.82. Same read-out and setting: next, `CCCOc1ccc(Cl)cc1Cn1cc(-c2ccc(S(N)(=O)=O)cc2)nn1`: 5.82; `COC(=O)c1ccc(-c2cn(Cc3ccccc3OC)nn2)cc1`: 5.43. As to `COC(=O)c1ccc(-c2cn(Cc3ccccc3)nn2)cc1`, the IC50 entry in series [1] is on record as “Not Active”. On to `COc1ccc(-c2cn(Cc3cc(Cl)ccc3OC)nn2)cc1`, for which the pIC50 in series [1] was 5.88.

As to `CCCOc1ccc(Cl)cc1Cn1cc(-c2ccc(C(F)(F)F)cc2)nn1`, in series [1], the pIC50 was 4.89. Still for that read-out and setting: to `COC(=O)c1ccc(-c2cn(Cc3cc(Cl)ccc3O)nn2)cc1` belongs 5.50; to `COc1ccc(Cl)cc1Cn1cc(-c2ccc(C(=O)N3CCC3)cc2)nn1`, 5.84; to `COC(=O)c1ccc(-c2cn(Cc3cc(Br)ccc3OC)nn2)cc1`, 5.97.

For the molecule `COC(=O)c1ccc(-c2cn(Cc3cc(C(F)(F)F)ccc3OC)nn2)cc1`, the pIC50 in series [1] is 6.09. For `COC(=O)c1ccc(-c2cn(Cc3cc(Cl)ccc3OC)nn2)nc1`, in series [1], the negative logarithm of the IC50 (pIC50) is 5.64. As to `COC(=O)c1cccc(-c2cn(Cc3cc(Cl)ccc3OC)nn2)c1`, in series [1], the pIC50 was 5.79.

For `COC(=O)c1ccc(-c2cn(Cc3cc(Cl)ccc3C(F)(F)F)nn2)cc1`, the IC50 entry in series [1] is recorded as “Not Active”.

For `COC(=O)c1ccc(-c2cn(Cc3cc(Cl)ccc3OC)nn2)c(C)c1`, in series [1], the pIC50 was 5.69. For the molecule `COC(=O)c1ccc(-c2cn(Cc3cc(Cl)cc(OC)c3)nn2)cc1`, the pIC50 in series [1] was 6.29.

In the case of `COC(=O)c1ccc(-c2cn(Cc3cc(F)c(F)cc3OC)nn2)cc1`, in series [1], the pIC50 was 5.61. In the case of `COC(=O)c1ccc(-c2cn(Cc3cccc(Cl)c3)nn2)cc1`, in series [1], the pIC50 is 5.67.

As to `COC(=O)c1ccc(-c2cn(Cc3cc(Cl)ccc3OC)nn2)cc1`, the outcome in [7], in [8], in series [9] and in series [10] was Active. Further, the inhibition result in [4], in series [5] and in series [13] was “inactive” in each case. For the same molecule, the inhibition result in [11] and in series [12] was “Active” in each case. As for `COC(=O)c1ccc(-c2cn(Cc3cc(Cl)ccc3O[11CH3])nn2)cc1`, the Drug uptake entry in series [14], in series [15], in series [16], in series [17] and in [19] was “Active” each time. In series [18], the SUV is > 3. As for `COC(=O)c1ccc(-c2cn(Cc3c(OC)ccc(F)c3F)nn2)cc1`, the pIC50 in [1] is 5.54. As to `CCCOc1ccc(Cl)cc1Cn1cc(-c2ccc(F)cc2)nn1`, the pIC50 in [1] is 5.37.

Take `COC(=O)c1ccc(-c2cn(Cc3ccccc3OC(F)F)nn2)cc1`: the pIC50 in [1] is 5.09.

The record behind these values is ChEMBL document CHEMBL5532673, “Design and Discovery of Novel NLRP3 Inhibitors and PET Imaging Radiotracers Based on a 1,2,3-Triazole-Bearing Scaffold” (J Med Chem, 2024).
